# Shown are actives, neighbours in structure and some others; about 4% of the full set was active somewhere.
# TAAR1 ag: human TAAR1 agonists, primary screen, Fluo-8 calcium fluorescence, CHO RD-HGA16 cells; Trace amine-associated receptor 1 (Homo sapiens), Q96RJ0; vehicle wells 0%, saturating PEA agonist 100%; activation, % at 3 µM; 360,000 tested, 0.99% active;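 active = activation above the mean activation of all test compounds in the run plus 3 SD, cut at about 38% in these data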
# Target sequence (Q96RJ0 whole entry, looked up): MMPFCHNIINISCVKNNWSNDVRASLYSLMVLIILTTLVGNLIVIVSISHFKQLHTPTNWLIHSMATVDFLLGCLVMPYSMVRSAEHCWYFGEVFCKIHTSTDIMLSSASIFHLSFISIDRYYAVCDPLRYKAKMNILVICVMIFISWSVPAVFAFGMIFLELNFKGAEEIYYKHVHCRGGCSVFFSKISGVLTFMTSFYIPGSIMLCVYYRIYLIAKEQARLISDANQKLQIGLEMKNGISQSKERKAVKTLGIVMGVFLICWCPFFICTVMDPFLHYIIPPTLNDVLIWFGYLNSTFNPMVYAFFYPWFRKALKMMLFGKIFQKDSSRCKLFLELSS
#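 Test system: RD-HGA16 (CHO) cells co-expressing Gα16 and hTAAR1 / Benchmarks: DMSO vehicle as 0%, PEA at EC100 as 100% / Repeats: no replicates (n 1) / Measure: % activation from peak over basal fluorescence ratio, DMSO-to-PEA scaled / Timing: 17-24 h plating, Fluo-8 75 min 37 °C, 30 min RT / Technique: kinetic Fluo-8 calcium fluorescence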
# TAAR1 antag: human TAAR1 antagonists, primary screen, Fluo-8 calcium fluorescence, CHO RD-HGA16 cells; antagonist; inhibition, % at 3 µM; 360,000 tested, 1.5% active;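 active = inhibition above a per-plate cutoff, the mean inhibition of test compounds on that plate plus 3 SD, cut at about 49% in these data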;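 also: 0% = DMSO plus EC80 beta-PEA response and 100% = DMSO alone without agonist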
#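 Material: CHO RD-HGA16 cells bearing hTAAR1; compound dosing: one-point dosing, 3 µM nominal final; schedule: dye loading 75 min at 37 °C, then 30 min room temperature; measured by: calcium fluorescence with Fluo-8; control set: vehicle and agonist controls; replication: n of 1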
# MPTP inh: mitochondrial permeability transition pore inhibitors, primary screen, biochemical, isolated mouse mitochondria, absorbance; Ca2+ swelling absorbance, 30 min; inhibition, % at 10 µM; 360,000 tested, 1.4% active; AID 602449, 2012;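 active = inhibition of 50% or more, scaled per plate between neutral and stimulator controls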;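 also: 0% = DMSO wells given calcium and 100% = 1 mM EGTA wells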
# GPR7 antagonist: GPR7 receptor antagonists, primary screen, cell-based, fluorescence, single concentration | AID 1861, 2009 | Neuropeptides B/W receptor type 1 (Homo sapiens), P48145 | GPR7-expressing cells, fluorescence antagonist assay | 290,000 tested, 1.1% active | inhibition, % at 4.4 µM; in the data active = inhibition above about 16%, passing the limit was not always enough;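 also: cells stimulated with the agonist NPW; 0% = agonist with vehicle and 100% = vehicle without agonist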
# Target sequence (P48145 whole entry, looked up): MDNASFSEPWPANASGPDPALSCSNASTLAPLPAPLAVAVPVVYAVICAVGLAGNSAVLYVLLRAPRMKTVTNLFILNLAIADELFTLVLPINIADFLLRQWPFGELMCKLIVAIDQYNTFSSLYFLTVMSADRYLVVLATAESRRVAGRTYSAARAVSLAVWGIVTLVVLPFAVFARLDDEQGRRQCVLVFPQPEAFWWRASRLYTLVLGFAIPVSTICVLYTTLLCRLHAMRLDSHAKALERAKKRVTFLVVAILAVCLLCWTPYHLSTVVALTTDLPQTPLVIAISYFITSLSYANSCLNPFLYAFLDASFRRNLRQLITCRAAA
# DAGLB inh: DAGLB lipase inhibitors, primary screen, biochemical, fluorescence, HTS; Diacylglycerol lipase-beta (Homo sapiens), Q8NCG7; HEK293T DAGLB membrane lysate, EnzChek fluorogenic substrate; inhibition, % at 5.17 µM; 340,000 tested, 0.059% active; in the data active = inhibition above about 34%;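 also: 0% = enzyme with vehicle and 100% = wells lacking enzyme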
# An asterisk follows results filed as active; . = not tested or not shown; ! = not confirmed by another sample.
SMILES,TAAR1 ag,TAAR1 antag,MPTP inh,GPR7 antagonist,DAGLB inh
Cc1ccc(C)c(C(O)c2ncc(-c3ccc(C(F)(F)F)cc3)[nH]2)c1 (centres undefined),21.6,48.7*,3.0,.,.
COc1ccc(/C=N\NC(=O)c2ccc(F)cc2)cc1COc1cc(F)ccc1[N+](=O)[O-],4.4,53.4*,-0.9,-3.5,-1.4
O=C(CSc1nccc(=O)[nH]1)N1CCCc2ccccc21,7.4,3.0,-0.8,-15.4,-2.0
O=C(NCCc1ccccc1)C1CCCN(S(=O)(=O)c2cccnc2)C1 (centres undefined),39.8*,-1.6,0.7,0.4,3.0
Cc1nn(-c2ccccc2)c(C)c1NC(=O)COC(=O)c1ccc(Cl)c(S(N)(=O)=O)c1,12.7,53.3*,-1.9,.,-0.1
CC1CCN(S(=O)(=O)c2cccc(C(=O)N(Cc3ccccc3)c3ccccn3)c2)CC1,6.0,-3.3,-3.2,19.3*,-4.5
COc1ccc(NC(=S)c2ccncc2)cc1,41.4*,3.2,17.8,-10.0,3.1
CC(Oc1ccccc1Cl)C(=O)N1CCCN(C)CC1 (centres undefined),1.1,-14.2,1.8,-4.1,-1.3
COc1ccc(Cl)cc1Cn1c(C)c(C(=O)NCc2cccc(C(F)(F)F)c2)sc1=O,2.3,11.5,0.2,.,.
COC(=O)C1=C(C)N(c2cccc(C)c2)C(=O)/C1=C\c1cccs1,47.8*,-3.2,1.2,-0.7,-5.7
COc1cc(NC(=O)c2csc(N)n2)cc(C(=O)Nc2cccc(C(F)(F)F)c2)c1,4.6,52.6*!,-1.0,.,1.0
CCOC(=O)C1=CCC2C(=O)N(C)C(=O)C12 (centres undefined),2.9,-10.4,-1.1,.,.
Nc1ccccc1SC1CC(=O)N(c2ccc(Cl)c(Cl)c2)C1=O (centres undefined),18.9,59.0*,2.3,-6.4,1.2
Cc1ccc(NC(=O)COC(=O)c2ccc([N+](=O)[O-])s2)c(C)c1,39.4*,-6.1,-0.5,11.2,-1.0
O=C(C[C@@H]1C[C@H]2c3cc(NC(=O)C4CCC4)ccc3O[C@H]2[C@@H](CO)O1)NCc1ccc(-c2ccccc2)cc1,4.8,-19.1,0.3,.,1.3
O=C(COc1ccc(Cl)cc1)Nc1nc(-c2ccc(S(=O)(=O)N3CCOCC3)cc2)cs1,17.0,62.4*,19.1,11.4,-0.8
CCN=C1SC(CC(=O)Nc2ccc3c(c2)OCO3)C(=O)N1CC (centres undefined),15.7,58.6*,0.9,4.2,-3.0
CCc1ccccc1NC(=O)N1CCCc2ccccc21,0.4,-15.8,-0.4,4.1,1.3
Cc1noc(C)c1COc1ccccc1C(=O)Nc1cccc(S(=O)(=O)N(C)C)c1,2.7,-3.0,-2.4,.,-2.5
O=[N+]([O-])c1cc(S(=O)(=O)NCc2ccco2)ccc1NN=Cc1ccccn1,1.3,3.1,.,.,.
Cc1c(C(=O)NCCC2=CCCCC2)oc2ccc(S(=O)(=O)N3CCC4(CC3)OCCO4)cc12,21.1,60.2*,3.7,5.3,-4.4
c1cc2c3c(cccc3c1)C(N1CCCCCC1)=N2,0.7,-1.2,1.5,32.3*,-0.6
C[C@H]1CN([C@@H](C)CO)C(=O)c2c(c3ccccc3n2C)-c2ccccc2CO[C@H]1CN(C)C(=O)Nc1cccc(F)c1,29.4,47.2,.,.,.
CN(c1ccccc1)S(=O)(=O)c1ccc(NC(=O)c2ccccc2)cc1,6.9,20.1,6.3,5.1,1.3
O=C(Cc1cccs1)N(c1ccc(F)cc1)C1(C(=O)NC2CCCCC2)CCCC1,0.1,0.2,4.0,-2.1,-5.5
SMILES,TAAR1 ag,TAAR1 antag,MPTP inh,GPR7 antagonist,DAGLB inh
O=C(N/N=C/C=C\c1ccccc1[N+](=O)[O-])c1cc(-c2ccc3ccccc3c2)n[nH]1,2.5,53.3*,11.2,-17.0,7.5
CCCOC(=O)C1NC(=O)N2C(C(=O)OCCC)C(C)(C)S[C@H]12 (some centres undefined),8.0,4.0,-0.3,.,-1.6
CC(=O)Nc1ccc(S(=O)(=O)c2ccnc3cc(Cl)ccc23)cc1,6.7,8.1,1.2,.,-7.3
N#Cc1nc(-c2cccs2)oc1NCc1ccc(Cl)cc1,15.4,49.5*,-2.2,0.5,1.1
CN(Cc1ccccc1)C(=O)COC(=O)CNS(=O)(=O)c1ccc2ccccc2c1,1.2,10.0,-0.6,.,0.4
COc1ccc(NC(=O)c2cccc3c(-c4ccc(O)c(OC)c4)coc23)cc1,2.3,47.0,-0.4,.,.
CCOC(=O)C(Cc1ccc(O)cc1)NC(=O)CCc1c[nH]c2ccccc12 (centres undefined),40.3*,14.1,0.1,13.1,-0.9
CCOC(=O)C1(C)CCCN1C(=O)c1cccc2ccccc12 (centres undefined),0.7,6.4,0.1,.,.
CC1(C)S[C@@H]2C(C(=O)OCc3ccccc3)NC(=O)N2C1C(=O)OCc1ccccc1 (some centres undefined),8.5,51.5*,0.9,.,-8.8
Cc1ccccc1CN1C(=O)CSCC1(C)C(=O)Nc1ccc2c(c1)OCCO2 (centres undefined),0.1,1.5,-0.4,.,.
O=C(N/N=C/c1ccc(OC(=O)c2ccccc2)c([N+](=O)[O-])c1)c1ccc(O)cc1,-0.1,53.4*,0.1,2.2,3.8
CCN(CC)c1ccc(S(=O)(=O)N2CCOCC2)cc1NC(=O)COC(=O)c1ccco1,10.4,2.7,-0.9,.,-2.3
Cc1ccc2c(c1)N(CC(=O)Nc1c(C)cccc1C)C(=O)c1cccnc1O2,3.0,-23.4,-0.7,-3.4,-1.2
O=C1CCC(c2ccccc2)c2ccccc21 (centres undefined),-2.5,-7.3,-0.1,.,.
COc1ccc(OC)c(-c2csc(NC(=O)Cn3[nH]c(=O)c4ccccc4c3=O)n2)c1,4.2,54.2*,-0.5,16.8*,-1.3
CCCCS(=O)(=O)N1CCCc2nc(CC)c(CC)cc21,-2.1,3.6,.,.,.
CC(=O)c1ccc(NC(=O)COC(=O)c2c3c(nc4ccccc24)/C(=C\c2cccs2)CCC3)cc1,8.2,57.6*,22.3,-11.8,-3.4
O=C(/C=C/c1ccc(Br)cc1)c1ccco1,-1.4,0.9,0.4,22.2*,2.5
O=C(c1cnccn1)N1CCc2ccccc2C1,1.1,-25.4,6.0,-6.8,-8.5
COc1ccc(C(=O)N2CCOC2CNC(=O)C(=O)NCc2ccccn2)cc1 (centres undefined),3.7,-1.2,-0.8,.,-3.8
COc1cc(C(=O)Nc2ccc(C(F)(F)F)cc2)ccc1OCC(=O)N1CCOCC1,3.0,-7.3,1.4,.,-1.2
Cn1ccnc1C1CCCCN1Cc1nc(-c2ccc3c(c2)OCO3)no1 (centres undefined),2.7,-0.1,-0.4,48.6*,-1.3

# Screening results deposited in PubChem BioAssay by several laboratories.
